Experimental data gathered from unrelated publications.
Compare with care: the assays were run in different laboratories.
Organism: Klebsiella pneumoniae
Effect on: microbial growth

O=C1NN=C(N=Cc2ccccc2)C1=NNn1c(-c2ccccc2)nc2ccccc2c1=O  MIC (broth dilution; 24 h): 114 µM
CCCCCCC#Cc1cncc(-c2nnc(SCc3ccc([N+](=O)[O-])o3)n2C2CC2)c1  MIC: ≥ 20 µg/mL
COc1cc(Cc2cnc(N)nc2N)cc(OC)c1OC  MIC (broth dilution; ATCC700603): 20 µM
Cc1c(CN(C)C(=O)/C=C/c2cnc3c(c2)CCC(=O)N3)oc2ccccc12  MIC (broth dilution): > 32 µg/mL
CC[C@H]1OC(=O)[C@H](C)[C@@H](O[C@H]2C[C@@](C)(OC)[C@@H](O)[C@H](C)O2)[C@H](C)[C@@H](O[C@@H]2O[C@H](C)C[C@H](N(C)C)[C@H]2O)[C@](C)(O)C[C@@H](C)C(=O)[C@H](C)[C@@H](O)[C@]1(C)O  MIC (broth dilution; ATCC700603): 160 µM
CC1=NN(CNc2ccccc2[N+](=O)[O-])C(=O)C1=NNn1c(-c2ccccc2)nc2ccccc2c1=O  MIC (broth dilution; 24 h): 50.4 µM
CC(C)Oc1c(NC(=O)c2ccc(NC(=O)[C@H](CC(N)=O)NC(=O)c3ccc(NC(=O)c4ccc(C#N)cn4)cc3)cc2)ccc(C(=O)Nc2ccc(C(=O)O)cc2)c1O  MIC (DSM30104): > 64 µg/mL
NCCCNC1CCCCc2c1[nH]c1ccc(Br)cc21 (stereo not drawn)  MIC (broth dilution; ATCC10031): 8 µg/mL
NC[C@H]1O[C@H](O[C@H]2[C@H](O)[C@@H](O[C@H]3O[C@H](CO)[C@@H](O)[C@H](N)[C@H]3O)[C@H](N)C[C@@H]2N)[C@H](N)C[C@@H]1O  MIC: 0.5 to 1 µg/mL
CN(C)Cc1ccc2c(N(C)C)c3c(c(O)c2c1)C(=O)C1=C(O)[C@]2(O)C(=O)C(C(N)=O)=C(O)[C@@H](N(C)C)[C@@H]2C[C@@H]1C3  MIC (broth dilution; ATCC13883): 4 µg/mL
Cc1c(CN(C)C(=O)/C=C/c2cnc3c(c2)CC(CCN)C(=O)N3)oc2ccccc12.Cl (stereo not drawn)  MIC (broth dilution; BAA2473): 16 µg/mL
CN(C)[C@@H]1C(O)=C(C(N)=O)C(=O)[C@@]2(O)C(O)=C3C(=O)c4c(cc5ccc(CN(C)S(C)(=O)=O)cc5c4O)C[C@H]3C[C@@H]12  MIC (broth dilution; ATCC13883): 32 µg/mL
CCn1cc(C(=O)O)c(=O)c2ccc(C)nc21  MIC (broth dilution; ATCC700603): 80 µM
O=C(Nc1ccc(F)c(Cl)c1)c1cc(Cl)ccc1O  MIC (broth dilution; BAA1705): > 64 µg/mL
C[C@H]1COc2c(N3CCN(C)CC3)c(F)cc3c(=O)c(C(=O)O)cn1c23  MIC (broth dilution; ATCC700603): 0.16 µM
CCCCCCC#Cc1cncc(-c2nnc(SCc3ccc(Cl)c(F)c3)n2C)c1  MIC: ≥ 20 µg/mL
CC1(C)S[C@@H]2[C@H](/N=C/N3CCCCCC3)C(=O)N2[C@H]1C(=O)O  MIC (broth dilution; ATCC700603): 2.5 µM
CC(C)(O/N=C(\C(=O)N[C@@H]1C(=O)N2C(C(=O)[O-])=C(C[n+]3ccccc3)CS[C@H]12)c1csc(N)n1)C(=O)O  MIC (broth dilution; ATCC10031; 18 h): 2 µg/mL
